{"data": "Published values collected from several papers", "target": "Cytochrome P450 2C9 (CYP2C9, Homo sapiens, UniProt P11712)", "observed": "enzyme activity", "mode": "inhibitor"}
{"Compound": "O=C(NCCN1CCCC1)c1cc(-c2ccc(CN3CCOCC3)cc2)nc2ccc(F)cc12", "test system": "human, liver microsomes", "endpoint": "IC50", "value": "> 100 µM"}
{"Compound": "Nc1nc(N)c2nc(CNc3ccc(C(=O)c4ccccc4)cc3)cnc2n1", "assay": "luciferase", "endpoint": "IC50", "value": "25.1 µM"}
{"Compound": "COc1ccn2c(Nc3ccccc3F)c(-c3ccncn3)nc2c1", "endpoint": "IC50", "value": "0.41 µM"}
{"Compound": "Nc1nc(N)c2nc(CNc3ccc(C(=O)NCCc4ccccc4)cc3)cnc2n1", "assay": "luciferase", "endpoint": "IC50", "value": "18.6 µM"}
{"Compound": "C=CC(=O)Nc1cc(Nc2nccc(Nc3cc(Cl)c(F)cc3C(C)(C)O)n2)c(OC)cc1N1CC[C@@H](N(C)C)C1", "test system": "human, liver microsomes", "endpoint": "IC50", "value": "> 30 µM"}
{"Compound": "C[C@@H](c1ccc2nccn2c1)n1nnc2ncc(-c3cnn(C)c3)nc21", "test system": "human, liver microsomes", "conditions": "pH 7.4", "endpoint": "IC50", "value": "4.7 µM"}
{"Compound": "CCCOC(=O)C1CCN(C(=O)c2ccc(N(C)Cc3cnc4nc(N)nc(N)c4n3)cc2)CC1", "assay": "luciferase", "endpoint": "IC50", "value": "5.5 µM"}
{"Compound": "C[C@H]1CN(c2n[nH]c3nc(N[C@H]4CC[C@H](NS(=O)(=O)CCC(F)(F)F)CC4)ncc23)CCO1", "endpoint": "IC50", "value": "> 100 µM"}
{"Compound": "COc1ccc2c(Cc3ccccc3F)c3n(c(=O)c2c1OC)CCc1cc2c(cc1-3)OCO2", "endpoint": "IC50", "value": "> 10 µM"}
{"Compound": "Cc1cc2c(F)c(Oc3ncnn4cc(OC[C@@H](C)O)c(C)c34)ccc2[nH]1", "assay": "fluorescence", "conditions": "15 min", "endpoint": "IC50", "value": "1.39 µM"}
{"Compound": "Cc1cc(C)c2c(c1)[C@@H](N(Cc1cc(C(F)(F)F)cc(C(F)(F)F)c1)c1nnn(C)n1)CCCN2C[C@H]1CC[C@H](C(=O)O)CC1", "test system": "human, liver microsomes", "conditions": "pH 7.4", "endpoint": "Ki", "value": "0.57 µM"}
{"Compound": "Cc1ccc2nc(-c3ccccc3)c(CNc3ccc(F)cc3)n2c1", "endpoint": "IC50", "value": "0.41 µM"}
{"Compound": "CCc1cc(/C(C)=N/OCc2ccc(C3CCCCC3)c(C(F)(F)F)c2)ccc1CN1CC(C(=O)O)C1", "test system": "human, liver microsomes", "conditions": "20 min", "endpoint": "IC50", "value": "~1.3 µM"}
{"Compound": "Ic1ccc(CSCn2ccnc2)cc1", "test system": "MFC", "conditions": "30 min, pH 7.4", "endpoint": "IC50", "value": "0.155 µM"}
{"Compound": "COc1ccc2c(Cc3ccccc3F)c3[n+](cc2c1OC)CCc1cc2c(cc1-3)OCO2", "endpoint": "IC50", "value": "> 10 µM"}
